# Reference: ChEMBL document CHEMBL1129074, “Inhibitors of human immunodeficiency virus type 1 derived from gp41 transmembrane protein: structure--activity studies” (J Med Chem, 1996)
# Peptide text beside a SMILES is read from it.
# System: MT4
# Assay: Inhibitory potency of gp41 fragment against HIV-1 induced cytopathic effect in MT-4 cell assay at 20 uM
# Type: functional, Homo sapiens
# Details: for inhibition at 20 µM: Homo sapiens, MT4
# Outline: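 MT4 cells (exponential growth) at 5×10^5 cells/mL infected with HIV-1 IIIB (100× TCID50) for 1 h at 37 °C, diluted 6-fold, added to serially diluted peptide in RPMI 1640/FCS medium; mock-infected controls. After 5 days at 37 °C, 5% CO2, cells lysed with Nonidet-40 and DNA content read by propidium iodide. Inhibition = restoration of infected-cell growth relative to uninfected controls; cytotoxicity measured in parallel.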
Compound,inhibition at 20 µM,Inhibition
CC[C@H](C)[C@H](NC(C)=O)C(=O)N[C@@H](CCC(=O)O)C(=O)N[C@@H](C)C(=O)N[C@@H](CCC(N)=O)C(=O)N[C@@H](CCC(N)=O)C(=O)N[C@@H](CC(C)C)C(=O)N[C@@H](CC(C)C)C(=O)N[C@@H](CCC(N)=O)C(=O)N[C@@H](CC(C)C)C(=O)N[C@H](C(=O)N[C@H](C(=O)N[C@@H](Cc1c[nH]c2ccccc12)C(=O)NCC(=O)N[C@H](C(=O)N[C@@H](CCCCN)C(=O)N[C@@H](CCC(N)=O)C(=O)N[C@@H](CC(C)C)C(=O)N[C@@H](CCC(N)=O)C(=O)N[C@@H](C)C(=O)N[C@@H](CCCN=C(N)N)C(=O)N[C@H](C(=O)N[C@@H](CC(C)C)C(=O)N[C@@H](C)C(=O)N[C@H](C(=O)N[C@@H](CCC(=O)O)C(=O)N[C@@H](CCCN=C(N)N)C(=O)N[C@@H](Cc1ccc(O)cc1)C(=O)N[C@@H](CC(C)C)C(=O)N[C@@H](CCCCN)C(=O)N[C@@H](CC(=O)O)C(=O)N[C@@H](CCC(N)=O)C(=O)O)C(C)C)[C@@H](C)CC)[C@@H](C)CC)C(C)C)[C@@H](C)O (Ac-IEAQQLLQLTVWGIKQLQARILAVERYLKDQ-OH),28%,
CC[C@H](C)[C@H](NC(=O)CNC(=O)[C@H](C)NC(=O)[C@@H](NC(=O)[C@@H](NC(=O)[C@H](C)NC(=O)[C@H](C)NC(=O)[C@H](CC(C)C)NC(=O)[C@H](CC(C)C)NC(=O)[C@H](C)NC(=O)[C@H](CCC(N)=O)NC(=O)[C@H](CCC(N)=O)NC(=O)[C@H](C)NC(=O)[C@H](CCC(=O)O)NC(=O)[C@@H](NC(=O)[C@H](C)NC(=O)[C@H](CCCN=C(N)N)NC(=O)[C@H](CC(C)C)NC(=O)[C@H](CC(C)C)NC(=O)[C@H](CC(N)=O)NC(=O)[C@H](CC(N)=O)NC(C)=O)[C@@H](C)CC)[C@@H](C)O)C(C)C)C(=O)N[C@@H](C)C(=O)N[C@@H](C)C(=O)N[C@@H](CC(C)C)C(=O)N[C@@H](CCC(N)=O)C(=O)N[C@@H](C)C(=O)N[C@@H](CCCN=C(N)N)C(=O)N[C@H](C(=O)N[C@@H](C)C(=O)N[C@@H](C)C(=O)N[C@H](C(=O)N[C@@H](CCC(=O)O)C(=O)N[C@@H](C)C(=O)N[C@@H](Cc1ccc(O)cc1)C(=O)N[C@@H](CC(C)C)C(=O)N[C@@H](C)C(=O)N[C@@H](C)C(=O)N[C@@H](CCC(N)=O)C(=O)O)C(C)C)[C@@H](C)CC (Ac-NNLLRAIEAQQALLAATVAGIAALQARIAAVEAYLAAQ-OH),37%,
CCCCCCCCCCCCC(N)C(=O)N[C@H](C(=O)N[C@@H](CCCCN)C(=O)N[C@@H](CCC(N)=O)C(=O)N[C@@H](CC(C)C)C(=O)N[C@@H](CCC(N)=O)C(=O)N[C@@H](C)C(=O)N[C@@H](CCCN=C(N)N)C(=O)N[C@H](C(=O)N[C@@H](CC(C)C)C(=O)N[C@@H](C)C(=O)N[C@H](C(=O)N[C@@H](CCC(=O)O)C(=O)N[C@@H](CCCN=C(N)N)C(=O)N[C@@H](Cc1ccc(O)cc1)C(=O)N[C@@H](CC(C)C)C(=O)N[C@@H](CCCCN)C(=O)N[C@@H](CC(=O)O)C(=O)N[C@@H](CCC(N)=O)C(=O)O)C(C)C)[C@@H](C)CC)[C@@H](C)CC (stereo in doubt; 21),,9%
CCCCCCCCCCCCC(N)C(=O)N[C@H](C(=O)N[C@@H](CCCCN)C(=O)N[C@@H](CCC(N)=O)C(=O)N[C@@H](CC(C)C)C(=O)N[C@@H](CCC(N)=O)C(=O)N[C@@H](C)C(=O)N[C@@H](CCCN=C(N)N)C(=O)N[C@H](C(=O)N[C@@H](CC(C)C)C(=O)N[C@@H](C)C(=O)N[C@H](C(=O)N[C@@H](CCC(=O)O)C(=O)N[C@@H](CCCN=C(N)N)C(=O)N[C@@H](Cc1ccc(O)cc1)C(=O)N[C@@H](CC(C)C)C(=O)N[C@@H](CCCCN)C(=O)N[C@@H](CC(=O)O)C(=O)N[C@@H](CCC(N)=O)C(=O)O)C(C)C)[C@@H](C)CC)[C@@H](C)CC (stereo in doubt; 22),,0%
